Source: PubChem BioAssay (Johns Hopkins Ion Channel Center)
Compounds with a hit are over-represented: about 3.7% of the library has one in this group of screens.
hERG rescue: compounds protecting human hERG from proarrhythmic drug block; Q12809; CHO-hERG, FluxOR thallium flux, dofetilide IC70 present; activation (rescue from dofetilide block), less the hit threshold, % at 10 µM; 0.51% of 310,000 active; AID 1511;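 active means activation above the mean of controls blocked by dofetilide plus 5 SD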;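 further: thallium influx through hERG after potassium depolarization seen as dye fluorescence rise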
KCNK9 inh: inhibitors of human KCNK9 two-pore domain potassium channel | B-score at 10 µM | 1.2% of 310,000 active | Q9NPC2 | AID 488922 | HEK293 KCNK9, FluxOR thallium flux fluorescence; stronger effect = lower value;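 active means ratio B-score over 3 SD below the library mean, with starting fluorescence within 5 SD of its mean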;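 further: negative B-score means less thallium flux so channel inhibition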
Target sequence (Q9NPC2 whole entry, looked up, the tested form may be a part): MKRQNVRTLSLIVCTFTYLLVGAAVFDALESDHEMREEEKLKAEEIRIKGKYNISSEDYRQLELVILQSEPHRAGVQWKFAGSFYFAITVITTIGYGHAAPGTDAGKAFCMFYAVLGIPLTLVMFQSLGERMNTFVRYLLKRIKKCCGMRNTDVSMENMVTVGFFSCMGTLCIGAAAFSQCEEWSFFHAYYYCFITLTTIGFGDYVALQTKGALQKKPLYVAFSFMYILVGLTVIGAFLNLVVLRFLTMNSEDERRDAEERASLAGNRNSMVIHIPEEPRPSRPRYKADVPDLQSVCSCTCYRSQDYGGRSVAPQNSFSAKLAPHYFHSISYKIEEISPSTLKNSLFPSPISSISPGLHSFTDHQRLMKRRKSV
KCNQ1 pot: human KCNQ1 channel potentiation or activation; CHO-K1 KCNQ1, thallium flux FluxOR fluorescence; stronger effect = higher value; B-score at 10 µM; 0.35% of 310,000 active; AID 2648; P51787;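 active means fluorescence ratio B-score, a plate-corrected score, at least three library SD, with initial intensity B-score within 5 SD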
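Schedule – 37 °C overnight plating, 90-min dark dye load, 20-min compound pretreatment · System – stable KCNQ1 CHO-K1 line · Probe or stimulus – thallium- and potassium-containing depolarizing buffer · Measured by – kinetic FluxOR fluorescence, 10 s baseline plus 110 s post-stimulus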
KCNK3 inh: human KCNK3 channel inhibition, primary screen; AID 602410; CHO-KCNK3 thallium flux, FluxOR fluorescence; stronger effect = lower value; B-score at 10 µM; O14649; 0.84% of 340,000 active;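 active means B-score under library mean minus 4 SD, starting fluorescence ratio at most library mean plus 5 SD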;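 further: more negative B-score means stronger inhibition of thallium flux through KCNK3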
Kir21 block: inhibitors of mouse Kir2.1 inward-rectifier potassium channel; P35561; HEK293-Kir2.1, FluxOR thallium flux fluorescence; stronger effect = lower value; B-score at 10 µM; 0.85% of 310,000 active; AID 1672;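 active means fluorescence ratio B-score at or below minus 3 SD of library scores, with starting-brightness B-score within 2 SD, cut at about -4.2 in these data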;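 further: channel flux triggered by added potassium and thallium sulfate stimulus; B-score of peak minus minimum fluorescence over baseline after thallium stimulus; more negative B-score means stronger Kir2.1 block with less thallium influx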
KCNQ1 inh: inhibitors of human KCNQ1 potassium channel. P51787. CHO-K1 KCNQ1, FluxOR thallium flux fluorescence; stronger effect = higher value. B-score at 10 µM. 1.3% of 310,000 active;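 active means compounds whose thallium flux B-score, printed positive for inhibition, exceeds three library SD while starting fluorescence stays within three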;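 further: channel opened by potassium depolarization with thallium stimulus after 20 min compound exposure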
Numbers without * were called inactive.

For Cc1cccc(C(=O)NC(=S)NNC(=O)c2cccs2)c1 the results were hERG rescue -1.9, KCNK9 inh inactive, KCNQ1 pot 8*, KCNK3 inh inactive, Kir21 block 0.03 and KCNQ1 inh inactive.
For CCCCCN(C(=O)CCC(=O)OCC(=O)Nc1ccc(C)cc1F)c1c(N)n(CCCC)c(=O)[nH]c1=O the results were hERG rescue -8.5, KCNK9 inh inactive, KCNQ1 pot inactive, KCNK3 inh inactive, Kir21 block 1.15 and KCNQ1 inh inactive.
Screening O=C(NNc1c(F)c(F)cc(F)c1F)c1cc2ccccc2oc1=O returned hERG rescue 9.9*, KCNK9 inh inactive, KCNQ1 pot inactive, KCNK3 inh inactive, Kir21 block -1.85 and KCNQ1 inh inactive.
Screening O=S(=O)(c1ccccc1)c1cnc(-c2ccccc2)nc1N1CCCC1 returned hERG rescue -15.5, KCNK9 inh inactive, KCNQ1 pot inactive, KCNK3 inh inactive, Kir21 block 0.3 and KCNQ1 inh inactive.
Screening O=C(Nc1nc(-c2ccccc2)c(-c2ccccc2)o1)c1ccc(F)cc1 returned hERG rescue 5.6*, KCNK9 inh inactive, KCNQ1 pot 56*, KCNK3 inh inactive, Kir21 block 0.07 and KCNQ1 inh inactive.
C=CCN(CC=C)C(=S)NC(=O)c1ccc(OC)cc1 was read as hERG rescue 28.4*, KCNK9 inh inactive, KCNQ1 pot 13*, KCNK3 inh inactive, Kir21 block 0.12 and KCNQ1 inh inactive.
Screening CC1(C)Cc2c(cnn2-c2ccccc2)C(NC(=O)c2ccoc2)C1 (stereo unspecified) returned hERG rescue -11.0, KCNK9 inh inactive, KCNQ1 pot inactive, KCNK3 inh inactive, Kir21 block -1.5 and KCNQ1 inh inactive.
COc1ccc2c(c1)sc(N)[n+]2Cc1cc(C)cc2cccnc12 was read as hERG rescue -21.3, KCNK9 inh inactive, KCNQ1 pot inactive, KCNK3 inh inactive, Kir21 block -4.53* and KCNQ1 inh inactive.
Screening COc1ccc(-c2c(C)nn(-c3ccccc3)c2N)cc1OC returned hERG rescue 4.7*, KCNK9 inh inactive, KCNQ1 pot inactive, KCNK3 inh inactive, Kir21 block 1.83 and KCNQ1 inh inactive.
Screening Cc1cccc(OCCNC(=O)c2ccc(Oc3ccc(C(F)(F)F)cc3[N+](=O)[O-])cc2)c1 returned hERG rescue -16.5, KCNK9 inh inactive, KCNQ1 pot inactive, KCNK3 inh -9.46*, Kir21 block -0.06 and KCNQ1 inh 6*.
Screening CC1CCCN(C(=O)c2ccc(OC3CCN(CCc4ccccc4)CC3)cc2)C1 (stereo unspecified) returned hERG rescue -6.5, KCNK9 inh inactive, KCNQ1 pot inactive, KCNK3 inh inactive, Kir21 block -4.48* and KCNQ1 inh inactive.
For CC(C)c1cccc(C(C)C)c1NC(=O)COC(=O)[C@H](C)NC(N)=O the results were hERG rescue 11.0*, KCNK9 inh inactive, KCNQ1 pot inactive, KCNK3 inh inactive, Kir21 block -1.52 and KCNQ1 inh inactive.
For CCc1sc(C(=O)N2CCN(c3ccc(F)cc3)CC2)cc1C the results were hERG rescue -3.9, KCNK9 inh inactive, KCNQ1 pot inactive, KCNK3 inh inactive, Kir21 block 1.44 and KCNQ1 inh inactive.
For O=C(CSc1nc2ccccc2n1Cc1ccc(Cl)cc1)N/N=C/c1ccc(C(=O)O)cc1 the results were hERG rescue -4.9, KCNK9 inh -6.8*, KCNQ1 pot inactive, KCNK3 inh inactive, Kir21 block 2.28 and KCNQ1 inh inactive.
For OC1CCN(c2c3c(nc4cc(-c5ccc(Cl)cc5)nn24)CCC3)CC1 the results were hERG rescue -3.9, KCNK9 inh inactive, KCNQ1 pot inactive, KCNK3 inh inactive, Kir21 block 0.05 and KCNQ1 inh inactive.
O=[N+]([O-])c1ccccc1Nc1c2ccccc2nc2ccccc12 was read as hERG rescue -21.8, KCNK9 inh inactive, KCNQ1 pot inactive, KCNK3 inh inactive, Kir21 block 0.62 and KCNQ1 inh inactive.
Screening CC(=O)c1c(N2CCCC2)[nH]c(-c2ccccc2)nc1=S returned hERG rescue 7.3*, KCNK9 inh inactive, KCNQ1 pot 9*, KCNK3 inh inactive, Kir21 block -1.82 and KCNQ1 inh inactive.
COc1ccc(S(=O)(=O)N2CCOCC2)cc1NC(=O)CCc1cc(OC)c(OC)c(OC)c1 was read as KCNK3 inh inactive.
`CC(=O)N1CCc2cc(S(=O)(=O)N3c4ccccc4CC3C)ccc21` (stereo unspecified) gave hERG rescue 5.4*, KCNK9 inh inactive, KCNQ1 pot inactive, KCNK3 inh inactive, Kir21 block 1.06 and KCNQ1 inh inactive.
CCOc1ccc(S(=O)(=O)N2CCOCC2)cc1NC(=O)CSCC(=O)Nc1ccc(OC)cc1 was read as KCNK3 inh inactive.
Screening Cc1ccc(Nc2nc(-c3cccnc3)nc3ccccc23)cc1 returned hERG rescue -2.7, KCNK9 inh inactive, KCNQ1 pot inactive, KCNK3 inh inactive, Kir21 block 0.28 and KCNQ1 inh inactive.
For CC(C)CN1CC(Br)C(=O)NC1=O (stereo unspecified) the results were KCNK3 inh inactive.
CC(C)(C)C(=O)N1CCN(c2ncnc3scc(-c4ccccc4)c23)CC1 was read as hERG rescue -8.9, KCNK9 inh inactive, KCNQ1 pot inactive, KCNK3 inh inactive, Kir21 block 1.2 and KCNQ1 inh inactive.
`Cc1cccc(-c2noc(CN(C(=O)c3ccc4c(c3)OCO4)C(C)C)n2)c1` gave hERG rescue -6.4, KCNK9 inh inactive, KCNQ1 pot inactive, KCNK3 inh inactive, Kir21 block -1.77 and KCNQ1 inh inactive.
For CCN(Cc1ccccc1)C(=O)CCc1nc(-c2ccc(C)cc2)no1 the results were hERG rescue -11.1, KCNK9 inh inactive, KCNQ1 pot inactive, KCNK3 inh inactive, Kir21 block -6.69* and KCNQ1 inh inactive.
For CCCCn1nc2cc(C(=O)NCc3ccc(C(F)(F)F)cc3C(F)(F)F)ccc2c1OCC the results were hERG rescue -8.0, KCNK9 inh inactive, KCNQ1 pot inactive, KCNK3 inh inactive, Kir21 block 0.22 and KCNQ1 inh 6*.
`O=C(N/N=C/c1cc([N+](=O)[O-])ccc1O)c1ccc(COc2ccc3c(c2)CCC3)o1` gave hERG rescue 14.2*, KCNK9 inh inactive, KCNQ1 pot inactive, KCNK3 inh inactive, Kir21 block -1.19 and KCNQ1 inh inactive.
Cc1ccc(NC(=O)CNC(=O)c2ccc(OC(F)F)cc2)cc1S(=O)(=O)N1CCCCCC1 was read as KCNK3 inh inactive.
`CCCCn1c(N)c(N(CC)C(=O)c2cc(CC)c(C)s2)c(=O)[nH]c1=O` gave hERG rescue -7.7, KCNK9 inh inactive, KCNQ1 pot inactive, KCNK3 inh inactive, Kir21 block -1.64 and KCNQ1 inh inactive.
